In paper PMC5812400 (ESMO Open, 2018):
Several values for one entry are separate records, joined by “and”; a condition that tells them apart may be missing. Identical values can stand only once.

Tests used:
[1] = tested on: patients with haematological malignancies or advanced solid tumours; settings: unmilled TAK-228, haematological malignancies; ref 7 11; cited from earlier work
[2] = tested on: advanced non-haematological malignancies; experiment: Tumour response; assay type: in vivo, human
Method in brief: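 Response assessed by RECIST 1.1 on contrast CT or MRI of chest, abdomen and pelvis; bone scans allowed for bone metastases. Same modality kept per patient. Baseline scan within 4 weeks before first dose, then cycle 3 day 1 and every two cycles until end of study or discontinuation. ORR = CR+PR; clinical benefit = CR+PR+SD, and CR+PR+SD ≥6 months.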

[3] = Plasma PK of TAK-228 4 mg in single-agent QD PK run-in; assay type: in vivo, human; settings: for AUC(0-inf) / Cmax: geometric mean (%CV)
Method in brief: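 Run-in ≤14 days before cycle 1. Three visits ≥48 h apart, each a 4 mg oral dose: unmilled fasted, milled after high-fat breakfast, milled fasted. No proton pump inhibitor within 5 days or H2 antagonist within 24 h. LC-MS/MS validated over 1–1000 ng/mL. ANOVA on log Cmax and AUC (treatment fixed, patient random); geometric mean ratios with 90% CI.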

[4] = Plasma PK of milled TAK-228 in TAK-228+P and TAK-228 QW arms, LC-MS/MS; assay type: in vivo, human; settings: for Cmax / Tmax / AUC(0-t) / AUC(0-inf) / Vd/F / half-life: human, plasma, oral
Method in brief: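 Milled capsules given fasted. Combination arm sampled on cycle 1 day 2, the first dosing day, ~24 h after IV taxane 80 mg/m2; QW arm sampled on cycle 1 day 1. LC-MS/MS validated over 1–1000 ng/mL. PK parameters summarised descriptively (geometric/arithmetic means, medians, CV).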

[5] = human, plasma, oral, 4 mg, 4 mg milled, fed (high-fat breakfast)

SMILES: CC(C)n1nc(-c2ccc3oc(N)nc3c2)c2c(N)ncnc21 [TAK-228, Sapanisertib]
- Incidence of grade ≥3 drug-related AEs [1]: 31%
- Best overall response: CR ([2]; QD 3 mg (n=11)): 0 n (%)
- Best overall response: PD ([2]; QD 3 mg (n=11)): 3 (27) n (%)
- Best overall response: PR ([2]; QD 3 mg (n=11)): 1 (9) n (%)
- Best overall response: SD (<6 months) ([2]; QD 3 mg (n=11)): 3 (27) n (%)
- Best overall response: SD (≥6 months) ([2]; QD 3 mg (n=11)): 3 (27) n (%)
- Clinical benefit rate CR+PR + SD ([2]; QD 3 mg (n=11)): 7 (64) n (%)
- Clinical benefit rate CR+PR + SD ≥6 months ([2]; QD 3 mg (n=11)): 4 (36) n (%)
- Objective response rate (CR+PR) ([2]; QD 3 mg (n=11)): 1 (9) n (%)
- Best overall response: CR ([2]; QD 4 mg (n=6)): 0 n (%)
- Best overall response: PD ([2]; QD 4 mg (n=6)): 3 (50) n (%)
- Best overall response: PR ([2]; QD 4 mg (n=6)): 1 (17) n (%)
- Best overall response: SD (<6 months) ([2]; QD 4 mg (n=6)): 0 n (%)
- Best overall response: SD (≥6 months) ([2]; QD 4 mg (n=6)): 1 (17) n (%)
- Clinical benefit rate CR+PR + SD ([2]; QD 4 mg (n=6)): 2 (33) n (%)
- Clinical benefit rate CR+PR + SD ≥6 months ([2]; QD 4 mg (n=6)): 2 (33) n (%)
- Objective response rate (CR+PR) ([2]; QD 4 mg (n=6)): 1 (17) n (%)
- Best overall response: CR ([2]; QD Total (n=17)): 0 n (%)
- Best overall response: PD ([2]; QD Total (n=17)): 6 (35) n (%)
- Best overall response: PR ([2]; QD Total (n=17)): 2 (12) n (%)
- Best overall response: SD (<6 months) ([2]; QD Total (n=17)): 3 (18) n (%)
- Best overall response: SD (≥6 months) ([2]; QD Total (n=17)): 4 (24) n (%)
- Clinical benefit rate CR+PR + SD ([2]; QD Total (n=17)): 9 (53) n (%)
- Clinical benefit rate CR+PR + SD ≥6 months ([2]; QD Total (n=17)): 6 (35) n (%)
- Objective response rate (CR+PR) ([2]; QD Total (n=17)): 2 (12) n (%)
- Objective response rate (ORR) ([2]; QD arm): 12%
- Overall clinical benefit rate (CR+PR + SD) ([2]; QD arm (9/17 patients)): 52.9%
- Best overall response: CR ([2]; QW 20 mg (n=7)): 0 n (%)
- Best overall response: PD ([2]; QW 20 mg (n=7)): 3 (43) n (%)
- Best overall response: PR ([2]; QW 20 mg (n=7)): 0 n (%)
- Best overall response: SD (<6 months) ([2]; QW 20 mg (n=7)): 3 (43) n (%)
- Best overall response: SD (≥6 months) ([2]; QW 20 mg (n=7)): 0 n (%)
- Clinical benefit rate CR+PR + SD ([2]; QW 20 mg (n=7)): 3 (43) n (%)
- Clinical benefit rate CR+PR + SD ≥6 months ([2]; QW 20 mg (n=7)): 0 n (%)
- Objective response rate (CR+PR) ([2]; QW 20 mg (n=7)): 0 n (%)
- Best overall response: CR ([2]; QW 30 mg (n=13)): 0 n (%)
- Best overall response: PD ([2]; QW 30 mg (n=13)): 3 (23) n (%)
- Best overall response: PR ([2]; QW 30 mg (n=13)): 0 n (%)
- Best overall response: SD (<6 months) ([2]; QW 30 mg (n=13)): 5 (39) n (%)
- Best overall response: SD (≥6 months) ([2]; QW 30 mg (n=13)): 1 (8) n (%)
- Clinical benefit rate CR+PR + SD ([2]; QW 30 mg (n=13)): 6 (46) n (%)
- Clinical benefit rate CR+PR + SD ≥6 months ([2]; QW 30 mg (n=13)): 1 (8) n (%)
- Objective response rate (CR+PR) ([2]; QW 30 mg (n=13)): 0 n (%)
- Best overall response: CR ([2]; QW Total (n=20)): 0 n (%)
- Best overall response: PD ([2]; QW Total (n=20)): 6 (30) n (%)
- Best overall response: PR ([2]; QW Total (n=20)): 0 n (%)
- Best overall response: SD (<6 months) ([2]; QW Total (n=20)): 8 (40) n (%)
- Best overall response: SD (≥6 months) ([2]; QW Total (n=20)): 1 (5) n (%)
- Clinical benefit rate CR+PR + SD ([2]; QW Total (n=20)): 9 (45) n (%)
- Clinical benefit rate CR+PR + SD ≥6 months ([2]; QW Total (n=20)): 1 (5) n (%)
- Objective response rate (CR+PR) ([2]; QW Total (n=20)): 0 n (%)
- Objective response rate (ORR) ([2]; QW arm): 0%
- Overall clinical benefit rate (CR+PR + SD) ([2]; QW arm (9/20 patients)): 45%
- AUC(0-inf) ([3]; human, plasma, oral, 4 mg, 4 mg milled, fasted): 0.369 µg·h/mL
- AUC(0-inf) [3, 5]: 0.383 µg·h/mL
- Cmax [3, 5]: 0.0216 µg/mL
- Cmax ([3]; human, plasma, oral, 4 mg, 4 mg unmilled, fasted): 0.034 µg/mL
- Tmax ([3]; human, plasma, oral, 4 mg, Tmax, median (range), 4 mg milled, fed (high-fat breakfast)): 6 h
- Reduction in geometric mean Cmax, fed versus fasted ([3]; milled 4 mg, high-fat breakfast vs empty stomach): ~ 40% and 40%
- CL/F, geometric mean (CV) ([4]; QW 20 mg (n=7)): 15.1 (46) L/hour
- CL/F, geometric mean (CV) ([4]; QW 30 mg (n=13)): 18.3 (63) L/hour
- Effect of paclitaxel administered 24 hours before TAK-228 on TAK-228 PK ([4]; combination arm vs QD arm (4 mg, milled, fasted)): no clinically meaningful effects
- Cmax ([4]; 4 mg): 0.0285 µg/mL
- Tmax ([4]; 4 mg): 2.2 h
- AUC(0-t) ([4]; 6 mg): 0.244 µg·h/mL
- AUC(0-inf) ([4]; 20 mg): 1.33 µg·h/mL
- AUC(0-t) ([4]; 20 mg): 1.24 µg·h/mL
- Cmax ([4]; 20 mg): 0.209 µg/mL
- Vd/F ([4]; 20 mg): 125 L
- half-life ([4]; 20 mg): 6.1 h
- AUC(0-inf) ([4]; 30 mg): 1.64 µg·h/mL
- AUC(0-t) ([4]; 30 mg): 1.53 µg·h/mL
- Cmax ([4]; 30 mg): 0.235 µg/mL
- Tmax ([4]; 30 mg): 1 h
- Vd/F ([4]; 30 mg): 155 L
- half-life ([4]; 30 mg): 6 h
